# Screens deposited in PubChem BioAssay by several laboratories.
# Most compounds without a hit are left out; they make up all but 1.5% or so of the library.
# NRP1-CendR mod – modulators of CendR peptide binding to NRP-1, primary screen, biochemical, fluorescence polarization, uHTS; Neuropilin-1 (Homo sapiens), O14786; FAM-RPARPAR peptide binding to NRP-1; inhibition, % at 25 µM; 0.85% of 360,000 active; AID 602438, 2012;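 active = inhibition or corrected inhibition above about 18%, plus a signal ratio from 0.5 to 1.5, limit read from the data, passing the limit was not always enough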
# DAGLB inhibitor – DAGLB lipase inhibitors, primary screen, biochemical, fluorescence, HTS; Diacylglycerol lipase-beta (Homo sapiens), Q8NCG7; HEK293T DAGLB membrane lysate, EnzChek fluorogenic substrate; inhibition, % at 5.17 µM; 0.059% of 340,000 active; AID 504411, 2011; in the data active = inhibition above about 34%;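 also: 0% = enzyme with vehicle and 100% = wells lacking enzyme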
# Target sequence (Q8NCG7 whole entry, looked up): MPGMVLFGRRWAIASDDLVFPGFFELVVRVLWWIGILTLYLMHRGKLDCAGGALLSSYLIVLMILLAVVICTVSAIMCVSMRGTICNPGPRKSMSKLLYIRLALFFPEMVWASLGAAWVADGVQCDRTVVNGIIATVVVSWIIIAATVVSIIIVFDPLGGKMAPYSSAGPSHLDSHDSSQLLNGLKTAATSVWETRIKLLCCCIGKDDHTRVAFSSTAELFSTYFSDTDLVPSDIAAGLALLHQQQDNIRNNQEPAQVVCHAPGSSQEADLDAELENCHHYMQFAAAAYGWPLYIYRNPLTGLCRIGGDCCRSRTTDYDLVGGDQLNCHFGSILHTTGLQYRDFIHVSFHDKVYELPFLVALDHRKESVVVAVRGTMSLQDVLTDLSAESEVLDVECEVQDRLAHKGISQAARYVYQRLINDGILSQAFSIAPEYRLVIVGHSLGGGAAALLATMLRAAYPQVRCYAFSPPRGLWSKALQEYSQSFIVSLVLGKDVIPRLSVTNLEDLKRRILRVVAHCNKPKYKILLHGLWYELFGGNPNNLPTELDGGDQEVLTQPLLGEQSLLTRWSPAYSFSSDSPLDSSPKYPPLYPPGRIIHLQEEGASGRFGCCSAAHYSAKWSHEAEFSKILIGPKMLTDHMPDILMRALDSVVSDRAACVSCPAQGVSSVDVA
# MT1-MMP act inh – blockers of MT1-MMP proenzyme processing, primary screen, HT1080 RFP-PRO-GFP cells, GFP/RFP fluorescence; 0.061% of 360,000 active; GFP/RFP ratio change, % at 20 µM; GFP/RFP ratio fluorescence, overnight; percent of plate control window, DMSO zero; AID 651647, 2012;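 active = GFP/RFP ratio change of at least 30% with cell ATP level not reduced by more than half and red fluorescence within 50% of control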
#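 Assay system – RFP-PRO-GFP reporter HT1080 cells · Compound dosing – single dose of 20 µM compound, 1% DMSO final · Incubation – overnight compound exposure at 37 °C · Measure – GFP/RFP fluorescence ratio · Benchmarks – DMSO wells and RFP-L50D-GFP cells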
# CTSL1 counter – Fasciola hepatica cathepsin L1 inhibitors, primary screen, counter-screen for PFM18AAP inhibitor project, biochemical, QFRET, fluorogenic peptide substrate. inhibition, % at 5.96 µM. AID 1906, 2009. recombinant F. hepatica cathepsin L1, Z-Leu-Arg-MCA fluorescence. 0.49% of 300,000 active;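 active = inhibition above the mean of all tested compounds plus 3 SD, set per screening campaign, cut at about 17% in these data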;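 also: 0% = plate median of test compound wells and 100% = 1 µM Z-Phe-Ala-diazomethylketone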
# UCH37 inh – inhibitors of human UCH37 deubiquitinase, primary screen, biochemical, Ub-AMC cleavage, fluorescence. Ubiquitin carboxyl-terminal hydrolase isozyme L5 (Homo sapiens), Q9Y5K5. AID 588478, 2011. purified proteasome/UCH37. inhibition, % (concentration not given with the values). 0.33% of 330,000 active;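 active = mean inhibition over replicate wells above about 20%, limit read from the data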;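 also: 0% = compound-free wells with enzyme and 100% = wells lacking proteasome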
#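 Material: human UCH37 enzyme supplied as purified proteasome complex. Measure: % inhibition of Ub-AMC cleavage fluorescence. Medium: pH 7.4 Tris-HCl (50 mM) with ovalbumin, ATP-MgCl2, DTT. Times: 30 min preincubation with enzyme, 25 min cleavage at room temperature. Detection: AMC fluorescence intensity at 355/460 nm.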
# The depositor's hits bear a star; i = inactive; . = not tested or not shown.
SMILES,NRP1-CendR mod,DAGLB inhibitor,MT1-MMP act inh,CTSL1 counter,UCH37 inh
NC(=NOC(=O)CC1CCCCC1)c1ccc([N+](=O)[O-])cc1,.,.,.,.,2
COc1ccc(C(C)C)cc1-c1cc(C(=O)NCc2cccc(C(F)(F)F)c2)[nH]n1,21*,.,1,.,.
Cc1cc2ccccc2n1CCNC(=O)C(C)C,3,3,26,-2,4
O=C(O)c1cc(N2N=C(C(F)(F)F)/C(=C/C=C/c3ccco3)C2=O)ccc1Cl,-110,18,-4,.,21*
CCn1ncc(Br)c1C(=O)N(C)C12CC3CC(CC(C3)C1)C2,27*,-5,1,5,-5
COc1cccc(C=Cc2nccc3ccccc23)c1OC,25*,-22,-1,.,.
CCOc1cc(C=NO)cc(Br)c1OC,.,.,.,.,2
COc1cc(Oc2ccccc2)nc(N)n1,5,-3,-3,30*,3
CCCCCOC(=O)C1C2C=CC3(CN(c4ccccc4C)C(=O)C13)O2 (stereo not drawn),8,-1,1,19*,5
Cc1nc2cc(Cl)c(Cl)cc2n1CCCO,-8,.,-3,1,8
COc1cccc(NC(=S)NN=C2CCCCc3ccccc32)c1,.,.,.,.,-2
Cc1cc(=O)[nH]c(NN=Cc2ccc(OC(=O)c3cccnc3)cc2)n1,.,.,.,.,7
O=C(c1ccc(S(=O)(=O)N2CCOCC2)cc1)N1CCc2ccccc2C1,-2,0,1,-2,4
Cc1cc(C)c2c(N)c(C(=O)Nc3ncc(C)s3)sc2n1,2,4,9,17*,-219
CCOC(=O)C(=CN(CCc1ccccc1)CC(=O)OC)C(=O)OCC,26*,-2,8,-5,2
COc1ccc(CN(C(=O)CON=Cc2ccccc2)c2ccccc2C(=O)O)cc1,.,.,.,.,2
C=C1C[C@@]23CCC4[C@@](C)(CCC[C@@]4(C)C(=O)OC)C2CC[C@]1(OC(C)=O)C3 (stereo partly drawn),30*,-12,0,.,1
COc1cccc(CNC(=O)[C@@H]2CCCN2)c1,10,.,1,.,.
CCC(O)CC(C(=O)NNc1ccccc1)C(=O)NNc1ccccc1 (stereo not drawn),11,0,0,-7,30*
Cc1cc(C(=NO)C(C)(C)NO)ccc1Cl,.,.,.,.,4
CCCCOc1ccc(/C=c2\sc3ncnn3c2=O)cc1,20*,-1,-1,-2,.
O=C(O)COc1ccccc1C=NNC(=O)CSc1nc2ccccc2n1Cc1ccccc1Cl,.,.,.,.,10
Cc1cc2c(cc1C)NC(c1nc3ccccc3[nH]1)C1=C(CC(C)(C)CC1=O)N2 (stereo not drawn),29*,1,5,7,1
O=C(O)CC/C(=N\Nc1ccc(S(=O)(=O)N2CCCC2)cc1[N+](=O)[O-])c1cccs1,15,26,34,.,.
Cc1ccc2c(c1)c1c(c(=O)n(-c3ccccc3C)c(=O)n1CC(=O)NCC1CCCO1)n2C (stereo not drawn),31*,0,-2,-1,i
SMILES,NRP1-CendR mod,DAGLB inhibitor,MT1-MMP act inh,CTSL1 counter,UCH37 inh
O=C(O)COc1ccc(Br)cc1C=NO,.,.,.,.,2
CC(=O)Oc1ccc(C=NNC(=O)C2CCCN2S(=O)(=O)c2ccc(Cl)cc2)cc1 (stereo not drawn),.,.,.,.,-2
O=C(NN=Cc1ccc(N2CCOCC2)cc1)C1CC1,.,.,.,.,-136
Cc1ccc(C)c(S(=O)(=O)N2CCN(C(=O)Cc3c(F)cccc3Cl)CC2)c1,-17,-7,-2,1,.
Cc1ccc(Nc2nc(CSc3nnc(-c4cccnc4)n3-c3ccccc3C)cs2)cc1,-4,3,1,47*,4
COc1ccc(C2NC(=O)c3ccccc3O2)cc1 (stereo not drawn),23*,0,-2,-3,3
NC(=O)c1ccc(C=NO)nc1,.,.,.,.,4
CCC(C)(C)NC(=O)C(c1ccco1)N(C(=O)c1csnn1)c1cccc(F)c1 (stereo not drawn),34*,0,10,1,4
Cc1ccc(NC(=S)N/N=C/c2c(C)[nH]c3ccccc23)cc1,-56,-2,-2,10,.
CCNC(=S)N1CCN(c2ccccn2)CC1,4,-2,4,2,-2
Cc1cc(C)nc(N=C(N)Nc2ccc(F)c([N+](=O)[O-])c2)n1,.,.,.,.,4
c1ccc(CSc2nnc(-c3ccncc3)o2)cc1,26*,-1,-9,0,3
CC(C(=O)NN=C(c1ccccc1)c1ccccc1)N1CCOCC1 (stereo not drawn),26*,-2,-11,1,-3
O=[N+]([O-])c1ccccc1-c1ccc(C=Nn2cnnc2)o1,.,.,.,.,12
Cc1nonc1C(=O)NN=Cc1cc2c(cc1Br)OCO2,.,.,.,.,-1
CC(OC(=O)c1cc(Br)ccc1O)C(=O)Nc1ccc(S(=O)(=O)N2CCCC2)cc1 (stereo not drawn),25*,-11,-8,-2,.
COc1ccccc1/C=C/C=NNC(=O)c1ccco1,.,.,.,.,-12
COc1ccc(N/N=C(/N=Nc2nc(C)cc(=O)[nH]2)c2ccccc2)cc1,44*,25,7,1,.
Cc1cccc2c1NC(=O)C2=O,-32,0,-3,.,2
CCN1C(=O)C(=O)c2cc(C)ccc21,34*,-1,2,.,2
CCOC(=O)C[C@H]1c2cc(F)ccc2S(=O)(=O)N1C1CCCCC1,26*,-3,9,0,-1
C#CCOCCOCCOCCNc1nc(N2CCN(C(=O)CCCCCCCCCCNC(=O)Cn3cc(CCCCCN)nn3)CC2)nc(N2CCN(C(=O)CCCCCCCCCCNC(=O)[C@@H](CCC(=O)O)n3cc(CCCCCN)nn3)CC2)n1,21*,0,5,8,0
Cc1ccc(C)c(C=Nn2cc(-c3ccccc3)[nH]c2=S)c1,.,.,.,.,-14
COC(=O)c1ccc(NC(=O)COC(=O)C2CCC2)cc1,2,-1,-1,-13,1
COc1cccc(N=Cc2nc(-c3ccccc3)oc2OC(C)=O)c1,-2,-1,1,28*,6
O=C(Cc1ccc([N+](=O)[O-])cc1)NN=Cc1ccccc1F,.,.,.,.,0
O=C(NCc1ccco1)C(c1ccco1)N(C(=O)Cn1nnc2ccccc21)c1ccc2c(c1)CCC2 (stereo not drawn),19*,-3,-3,8,2
CC(C)NC(=O)Nc1ccc2c(c1)C(=O)N([C@H](C)CO)C[C@H](C)[C@@H](CN(C)S(=O)(=O)c1cccs1)O2,25*,-2,-5,.,3
